These results are taken from ChEMBL document CHEMBL4138245, “Design and synthesis of novel quinacrine-[1,3]-thiazinan-4-one hybrids for their anti-breast cancer activity” (Eur J Med Chem, 2018).

Calls of active or inactive are those of the source. The rule behind the calls is not given here.

The test system of test [1] is MDA-MB-468. Put plainly: Antiproliferative activity against human MDA-MB-468 cells after 48 hrs by SRB assay. Type of test: functional, cell-based. To be noted: MDA-MB-468, 48 h. Summed up: (§1)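 SRB assay: 5,000-10,000 cells/well plated, 24 h at 37 °C/5% CO2 before drug; seven concentrations from 100 μM down (two- to ten-fold serial dilutions, DMSO ≤0.1% final) for 48 h; TCA fixation (10% final, 60 min, 4 °C), 0.4% SRB in 1% acetic acid, solubilized in 10 mM Tris base, absorbance 515-564 nm; growth = (Ti−Tz)/(C−Tz)×100; IC50 from sigmoidal variable-slope fit; triplicates, ≥2 independent experiments.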

In test [2] the test system is MCF7. Put plainly: Antiproliferative activity against human MCF7 cells after 48 hrs by SRB assay. Particulars: MCF7, 48 h. Type of test: functional, cell-based. Summed up: as §1
Test [3] deals with MDA-MB-231. Briefly: Antiproliferative activity against human MDA-MB-231 cells after 48 hrs by SRB assay. Format: functional, cell-based. Particulars: MDA-MB-231, 48 h. Summed up:
as §1

Test [4] relates to 184B5. Briefly: Antiproliferative activity against human 184B5 cells after 48 hrs by SRB assay. Type of test: cell-based. Particulars: 184B5, 48 h. Summed up: as §1
The subject of test [5] is MCF7. Put plainly: Anticlonogenic activity against human MCF7 cells at 0.39 to 1.5 uM after 12 hrs by crystal violet staining based assay. Format: functional, cell-based. The method, boiled down:
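Clonogenic assay: 1000 cells/well seeded, treated after overnight attachment for 12 h, then medium replaced and cells grown until control colonies were large enough; colonies stained with crystal violet.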

With `COc1ccc2nc3cc(Cl)ccc3c(NCCCN3C(=O)CCSC3c3ccccc3)c2c1` (configuration not stated), the 50% inhibitory concentration (IC50) amounted to 4.72 µM in test [1], 4.79 µM in test [2], 4.07 µM in test [3] and 9.32 µM in test [4].

As to `CCN(CC)CCCC(C)Nc1c2ccc(Cl)cc2nc2ccc(OC)cc12` (configuration not stated) [QUINACRINE], the half-inhibitory concentration (IC50) in test [1] is 3.96 µM; in test [2], 4.19 µM; in test [3], 3.25 µM; in test [4] it was 4.96 µM. The outcome in test [5] was Active.

Turning to `COc1ccc2nc3cc(Cl)ccc3c(NCCCN3C(=O)CCSC3c3ccc([N+](=O)[O-])cc3)c2c1` (configuration not stated), the half-maximal inhibitory concentration (IC50) in test [1] was determined as 9.41 µM; in test [2], 7.04 µM; in test [3] it was 4.68 µM; in test [4] it was 19.5 µM.

On to `COc1ccc2nc3cc(Cl)ccc3c(NCCCN3C(=O)CCSC3c3ccc(Cl)cc3)c2c1` (configuration not stated), for which the IC50 in test [1] stood at 4.43 µM; in test [2] it was 3.4 µM; in test [3], 3.53 µM; in test [4], 5.02 µM.

Consider `COc1ccc2nc3cc(Cl)ccc3c(NCCCN3C(=O)CCSC3c3ccc(C)cc3)c2c1` (configuration not stated), for which the IC50 in test [1] turned out to be 6.97 µM; in test [2], 5.52 µM; in test [3], 4.87 µM; in test [4], 5.66 µM.

`COc1ccc2nc3cc(Cl)ccc3c(NCCCN3C(=O)CCSC3c3ccc(F)cc3)c2c1` (configuration not stated): the half-maximal inhibitory concentration (IC50) is 4.58 µM in test [1], 4.97 µM in test [2], 5.36 µM in test [3] and 28.2 µM in test [4].

As for `COc1ccc2nc3cc(Cl)ccc3c(NCCCN3C(=O)CCSC3c3ccco3)c2c1` (configuration not stated), the concentration for half-maximal inhibition (IC50) in test [1] came out at 3.67 µM; in test [2] it was 3.57 µM; in test [3], 3.46 µM; in test [4] it was 3.6 µM.

As to `COc1ccc2nc3cc(Cl)ccc3c(NCCCN3C(=O)CCSC3c3ccnc4ccccc34)c2c1` (configuration not stated), the concentration for half-maximal inhibition (IC50) in test [1] came to 10.4 µM; in test [2], 8.94 µM; in test [3] it was 7.48 µM; in test [4] it was 27.1 µM.

With `COc1ccc2nc3cc(Cl)ccc3c(NCCCN3C(=O)CCSC3c3ccc(Br)cc3)c2c1` (configuration not stated), the IC50 was found to be 25.5 µM in test [1], 31.3 µM in test [2], 37.1 µM in test [3] and 35.8 µM in test [4].

With `COc1ccc2nc3cc(Cl)ccc3c(NCCCN3C(=O)CCSC3c3c(F)cccc3F)c2c1` (configuration not stated), the IC50 worked out at 3.2 µM in test [1], 3.81 µM in test [2], 4.41 µM in test [3] and 29.3 µM in test [4].

On to `COc1ccc2nc3cc(Cl)ccc3c(NCCCN3C(=O)CCSC3c3ccc(N(C)C)cc3)c2c1` (configuration not stated), for which the IC50 in test [1] came out at 3.56 µM; in test [2] it was 3.09 µM; in test [3] it was 2.63 µM; in test [4] it was 13.2 µM.

For the molecule `CCN(CC)CCCC(C)Nc1ccnc2cc(Cl)ccc12` (configuration not stated) [CHLOROQUINE PHOSPHATE], the concentration for half-maximal inhibition (IC50) in test [1] was 28.6 µM; in test [2], 38.4 µM; in test [3], 22.5 µM; in test [4], 76.1 µM.

On to `COc1ccc2nc3cc(Cl)ccc3c(NCCCN3C(=O)CCSC3c3ccccc3[N+](=O)[O-])c2c1` (configuration not stated), for which the 50% inhibitory concentration (IC50) in test [1] stood at 1.21 µM; in test [2], 0.99 µM; in test [3], 0.77 µM; in test [4] it was 1.83 µM.

Consider `COc1ccc2nc3cc(Cl)ccc3c(NCCCN3C(=O)CCSC3c3ccncc3)c2c1` (configuration not stated), for which the IC50 is 21.6 µM in test [1], 16.2 µM in test [2], 10.8 µM in test [3] and 14.6 µM in test [4].

Turning to `COc1ccc2nc3cc(Cl)ccc3c(NCCCN3C(=O)CCSC3c3ccccc3Cl)c2c1` (configuration not stated), the IC50 in test [1] stood at 19.9 µM; in test [2], 15.3 µM; in test [3], 10.8 µM; in test [4] it was 69.6 µM.

For `COc1ccc2nc3cc(Cl)ccc3c(NCCCN3C(=O)CCSC3c3c(Cl)cccc3Cl)c2c1` (configuration not stated), the IC50 was 1.29 µM in test [1], 4.41 µM in test [2], 7.54 µM in test [3] and 3.84 µM in test [4].

As to `COc1ccc2nc3cc(Cl)ccc3c(NCCCN3C(=O)CCSC3c3ccc[nH]3)c2c1` (configuration not stated), the IC50 in test [1] came to 4.87 µM; in test [2], 1.66 µM; in test [3], 4.56 µM; in test [4], 12.9 µM.

In the case of `COc1ccc2nc3cc(Cl)ccc3c(NCCCN3C(=O)CCSC3c3ccc(N(c4ccccc4)c4ccccc4)cc3)c2c1` (configuration not stated), the 50% inhibitory concentration (IC50) came out at 1.68 µM in test [1], 1.85 µM in test [2], 3.32 µM in test [3] and 3.11 µM in test [4].

Turning to `COc1ccc2nc3cc(Cl)ccc3c(NCCCN3C(=O)CCSC3C3CCCCC3)c2c1` (configuration not stated), the IC50 turned out to be 5.25 µM in test [1], 5.05 µM in test [2], 5.85 µM in test [3] and 7.71 µM in test [4].

For the molecule `COc1ccc2nc3cc(Cl)ccc3c(NCCCN3C(=O)CCSC3c3c(F)cccc3Cl)c2c1` (configuration not stated), the IC50 amounted to 5.19 µM in test [1], 4.31 µM in test [2], 3.44 µM in test [3] and 3.1 µM in test [4].

For the molecule `COc1ccc2nc3cc(Cl)ccc3c(NCCCN3C(=O)CCSC3c3ccccc3Br)c2c1` (configuration not stated), the IC50 in test [1] was 38.6 µM; in test [2], 39.3 µM; in test [3], 40.1 µM; in test [4], 15.6 µM.

For the molecule `COc1ccc2nc3cc(Cl)ccc3c(NCCCN3C(=O)CCSC3c3ccccc3F)c2c1` (configuration not stated), the 50% inhibitory concentration (IC50) in test [1] is 2.68 µM; in test [2] it was 2.29 µM; in test [3], 4.11 µM; in test [4], 35.6 µM.

With `COc1ccc2nc3cc(Cl)ccc3c(NCCCN3C(=O)CCSC3c3ccc(Cl)cc3Cl)c2c1` (configuration not stated), the IC50 in test [1] worked out at 3.72 µM; in test [2] it was 1.85 µM; in test [3] it was 3.07 µM; in test [4], 4.28 µM.

Consider `COc1ccc2nc3cc(Cl)ccc3c(NCCCN3C(=O)CCSC3c3ccc(F)cc3F)c2c1` (configuration not stated), for which the IC50 in test [1] came to 3.79 µM; in test [2], 3.39 µM; in test [3], 4.54 µM; in test [4], 5.08 µM.
